One block for each compound: values may come before it.
Key:
[1] = target: PI3-kinase p110-delta/p85-alpha (Homo sapiens, UniProt O00329); experiment: Inhibition of human full length PI3K p110delta/p85 alpha using PIP2/ATP as substrate after 30 mins by TR-FRET assay
[2] = target: PI3-kinase p110-alpha/p85-alpha (Homo sapiens, UniProt P42336); experiment: Inhibition of human full length PI3K p110alpha/p85 alpha using PIP2/ATP as substrate after 30 mins by TR-FRET assay
[3] = target: Phosphatidylinositol 4,5-bisphosphate 3-kinase catalytic subunit gamma isoform (Homo sapiens, UniProt P48736); experiment: Inhibition of human full length PI3Kgamma using PIP2/ATP as substrate after 30 mins by TR-FRET assay
Chain of Phosphatidylinositol 4,5-bisphosphate 3-kinase catalytic subunit gamma isoform (P48736 whole entry, canonical isoform): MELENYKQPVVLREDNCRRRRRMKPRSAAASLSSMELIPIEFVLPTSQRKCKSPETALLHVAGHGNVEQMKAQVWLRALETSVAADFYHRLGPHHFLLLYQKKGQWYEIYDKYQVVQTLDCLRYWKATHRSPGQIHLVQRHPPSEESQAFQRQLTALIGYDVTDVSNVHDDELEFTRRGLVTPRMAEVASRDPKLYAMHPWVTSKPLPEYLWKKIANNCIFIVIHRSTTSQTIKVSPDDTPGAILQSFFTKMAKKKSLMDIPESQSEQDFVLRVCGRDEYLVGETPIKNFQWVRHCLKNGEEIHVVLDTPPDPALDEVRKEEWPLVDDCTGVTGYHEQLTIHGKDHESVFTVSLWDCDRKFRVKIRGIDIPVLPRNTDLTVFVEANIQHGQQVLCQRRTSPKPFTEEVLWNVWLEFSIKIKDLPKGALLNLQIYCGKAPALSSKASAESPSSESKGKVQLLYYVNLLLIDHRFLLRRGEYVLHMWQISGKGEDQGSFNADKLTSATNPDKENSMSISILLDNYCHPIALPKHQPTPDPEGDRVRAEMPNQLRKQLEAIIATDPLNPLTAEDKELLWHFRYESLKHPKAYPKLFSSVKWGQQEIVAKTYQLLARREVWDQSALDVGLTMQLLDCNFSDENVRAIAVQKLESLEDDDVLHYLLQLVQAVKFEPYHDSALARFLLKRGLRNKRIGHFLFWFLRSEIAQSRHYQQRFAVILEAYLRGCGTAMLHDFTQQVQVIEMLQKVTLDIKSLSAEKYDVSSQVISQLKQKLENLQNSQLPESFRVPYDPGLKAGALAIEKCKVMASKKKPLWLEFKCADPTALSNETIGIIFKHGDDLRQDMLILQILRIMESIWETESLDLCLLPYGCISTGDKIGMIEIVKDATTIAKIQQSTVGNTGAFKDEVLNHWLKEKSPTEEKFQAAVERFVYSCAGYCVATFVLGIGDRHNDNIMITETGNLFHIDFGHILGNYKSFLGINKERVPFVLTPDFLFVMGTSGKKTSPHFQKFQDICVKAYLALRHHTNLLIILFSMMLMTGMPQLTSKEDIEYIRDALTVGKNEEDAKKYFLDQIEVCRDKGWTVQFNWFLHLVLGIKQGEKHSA

[4] = Drug metabolism in human hepatocytes assessed as formation of oxidative metabolite of pyrimidine moiety; type: ADME, cell-based, Hepatocyte
[5] = Volume of distribution at steady state in Sprague-Dawley rat plasma at 1 mg/kg, iv administered via infusion over 30 mins measured over 24 hrs by LC/MS/MS analysis; type: ADME, organism-based; conditions: read-out: Vdss
Method in brief: (§1)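 Single intravenous dose of 1 mg/kg. Half-life, mean residence time and steady-state volume of distribution were taken from the iv arm. Values are mean ± SD, n=3 animals per route.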

[6] = Permeability from apical to basolateral side in human Caco2 cells; type: ADME, cell-based; conditions: Caco-2, read-out: permeability
[7] = Permeability from basolateral to apical side in human Caco2 cells; type: ADME, cell-based; conditions: Caco-2, read-out: permeability
[8] = Clearance in Sprague-Dawley rat at 1 mg/kg, iv administered via infusion over 30 mins measured over 24 hrs by LC/MS/MS analysis; type: ADME, organism-based; conditions: in vivo
[9] = Oral bioavailability in Sprague-Dawley rat plasma at 5 mg/kg administered via gavage by LC/MS/MS analysis; type: ADME, organism-based
Method in brief: (§2)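 Oral dose of 5 mg/kg, formulated in 5% ethanol, 50% PEG 300 and 45% water. Bioavailability was referenced to the separate 1 mg/kg intravenous arm. Values are mean ± SD, n=3 animals per route.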

[10] = Volume of distribution at steady state in cynomolgus monkey at 1 mg/kg, iv administered via infusion over 30 mins measured over 24 hrs by LC/MS/MS analysis; type: ADME, organism-based, Macaca fascicularis; conditions: in vivo, read-out: Vdss; method in brief: as §1
[11] = Unbound fraction in cynomolgus monkey plasma; type: ADME, cell-free, Macaca fascicularis
LNCaP [12] = experiment: Growth inhibition of PTEN-deficient human LNCAP cells after 72 hrs by Celltiter-Glo reagent based assay; type: functional
[13] = target: Voltage-gated inwardly rectifying potassium channel KCNH2 (Homo sapiens, UniProt Q12809); experiment: Inhibition of human ERG
Method in brief: (§3)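 Measured in binding assays against major human CYP450 enzymes and hERG.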

[14] = Mean residence time in rhesus monkey plasma at 1 mg/kg, iv administered via infusion over 30 mins measured over 24 hrs by LC/MS/MS analysis; type: ADME, organism-based, Macaca mulatta; method in brief: as §1
MDA-MB-415 = experiment: Growth inhibition of PTEN-deficient human MDA-MB-415 cells after 72 hrs by Celltiter-Glo reagent based assay; type: functional; conditions: MDA-MB-415, 72 h
Mus musculus [15] = experiment: In vivo inhibition of PI3Kbeta in CB17 SCID mouse xenografted with human PTEN-deficient androgen responsive LNCAP cells assessed as inhibition of AKT1 phosphorylation at Serine 473 at […] administered by oral gavage and measured after 8 hrs; type: functional
[16] = Volume of distribution at steady state in rhesus monkey at 1 mg/kg, iv administered via infusion over 30 mins measured over 24 hrs by LC/MS/MS analysis; type: ADME, organism-based, Macaca mulatta; conditions: in vivo, read-out: Vdss; method in brief: as §1
[17] = Clearance in Beagle dog plasma at 1 mg/kg, iv administered via infusion over 30 mins measured over 24 hrs by LC/MS/MS analysis; type: ADME, organism-based, Canis lupus familiaris; method in brief: as §1
[18] = Apparent terminal half life in rhesus monkey plasma at 1 mg/kg, iv administered via infusion over 30 mins measured over 24 hrs by LC/MS/MS analysis; type: ADME, organism-based, Macaca mulatta; conditions: read-out: betat1/2(app) (converted); method in brief: as §1
LNCaP [19] = experiment: Antitumor activity against human PTEN-deficient androgen responsive LNCAP cells xenografted in CB17 SCID mouse assessed as tumor growth inhibition at […] administered by oral gavage twice daily for 14 days; type: functional; conditions: 336 h, read-out: TGI
[20] = Oral bioavailability in Beagle dog plasma at 5 mg/kg administered via gavage by LC/MS/MS analysis; type: ADME, organism-based, Canis lupus familiaris; method in brief: as §2
PC-3 = experiment: Growth inhibition of PTEN-deficient human PC3 cells after 72 hrs by Celltiter-Glo reagent based assay; type: functional; conditions: PC-3, 72 h
LNCaP [21] = experiment: Antitumor activity against human PTEN-deficient androgen responsive LNCAP cells xenografted in CB17 SCID mouse assessed as tumor growth inhibition at 3 mg/kg administered by oral gavage twice daily for 14 days; type: functional; conditions: 336 h, read-out: TGI
Method in brief: (§4)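 Mice bearing LNCaP tumours were dosed at 15, 7.5 and 3 mg/kg twice a day. Tumour volume (mm3) was measured twice a week throughout. Growth inhibition was calculated after the final dose for each dose group.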

[22] = Oral bioavailability in cynomolgus monkey plasma at 5 mg/kg administered via gavage by LC/MS/MS analysis; type: ADME, organism-based, Macaca fascicularis; method in brief: as §2
Mus musculus [23] = experiment: In vivo inhibition of PI3Kbeta in CB17 SCID mouse xenografted with human PTEN-deficient androgen responsive LNCAP cells assessed as inhibition of AKT1 phosphorylation at Serine 473 at 15 mg/kg administered by oral gavage and measured after 2 hrs; type: functional
[24] = Mean residence time in cynomolgus monkey plasma at 1 mg/kg, iv administered via infusion over 30 mins measured over 24 hrs by LC/MS/MS analysis; type: ADME, organism-based, Macaca fascicularis; method in brief: as §1
[25] = Inhibition of human CYP450; type: ADME; method in brief: as §3
[26] = Volume of distribution at steady state in Beagle dog plasma at 1 mg/kg, iv administered via infusion over 30 mins measured over 24 hrs by LC/MS/MS analysis; type: ADME, organism-based, Canis lupus familiaris; conditions: read-out: Vdss; method in brief: as §1
[27] = Mean residence time in Sprague-Dawley rat plasma at 1 mg/kg, iv administered via infusion over 30 mins measured over 24 hrs by LC/MS/MS analysis; type: ADME, organism-based; method in brief: as §1
ZR-75-1 = experiment: Growth inhibition of PTEN-deficient human ZR-75-1 cells after 72 hrs by Celltiter-Glo reagent based assay; type: functional; conditions: ZR-75-1, 72 h
[28] = Inhibition of PI3Kbeta mutant in PTEN-deficient human A498 cells assessed decrease in AKT1 phosphorylation at Ser473 after 2 hrs; conditions: A498, 2 h
[29] = Clearance in rhesus monkey plasma at 1 mg/kg, iv administered via infusion over 30 mins measured over 24 hrs by LC/MS/MS analysis; type: ADME, organism-based, Macaca mulatta; method in brief: as §1
LNCaP [30] = experiment: Antitumor activity against human PTEN-deficient androgen responsive LNCAP cells xenografted in CB17 SCID mouse assessed as tumor growth inhibition at 15 mg/kg administered by oral gavage twice daily for 14 days; type: functional; conditions: 336 h, read-out: TGI; method in brief: as §4
[31] = Mean residence time in Beagle dog plasma at 1 mg/kg, iv administered via infusion over 30 mins measured over 24 hrs by LC/MS/MS analysis; type: ADME, organism-based, Canis lupus familiaris; method in brief: as §1
[32] = Unbound fraction in rhesus monkey plasma; type: ADME, cell-free, Macaca mulatta
A498 = experiment: Growth inhibition of human A498 cells harboring PI3Kbeta mutant after 72 hrs by Celltiter-Glo reagent based assay; type: functional; conditions: A498, 72 h
[33] = Unbound fraction in Sprague-Dawley rat plasma; type: ADME, cell-free
LNCaP [34] = experiment: Antitumor activity against human PTEN-deficient androgen responsive LNCAP cells xenografted in CB17 SCID mouse administered by oral gavage twice daily for 14 days; type: functional; conditions: 336 h, read-out: MED; method in brief: as §4
[35] = Clearance in cynomolgus monkey plasma at 1 mg/kg, iv administered via infusion over 30 mins measured over 24 hrs by LC/MS/MS analysis; type: ADME, organism-based, Macaca fascicularis; method in brief: as §1
[36] = Apparent terminal half life in Beagle dog plasma at 1 mg/kg, iv administered via infusion over 30 mins measured over 24 hrs by LC/MS/MS analysis; type: ADME, organism-based, Canis lupus familiaris; conditions: read-out: betat1/2(app) (converted); method in brief: as §1
[37] = Apparent terminal half life in cynomolgus monkey plasma at 1 mg/kg, iv administered via infusion over 30 mins measured over 24 hrs by LC/MS/MS analysis; type: ADME, organism-based, Macaca fascicularis; conditions: read-out: betat1/2(app) (converted); method in brief: as §1
[38] = Apparent terminal half life in Sprague-Dawley rat plasma at 1 mg/kg, iv administered via infusion over 30 mins measured over 24 hrs by LC/MS/MS analysis; type: ADME, organism-based; conditions: read-out: betat1/2(app) (converted); method in brief: as §1
[39] = Unbound fraction in Beagle dog plasma; type: ADME, cell-free, Canis lupus familiaris
[40] = Clearance in Sprague-Dawley rat plasma at 1 mg/kg, iv administered via infusion over 30 mins measured over 24 hrs by LC/MS/MS analysis; type: ADME, organism-based; method in brief: as §1

Chain of PI3-kinase p110-alpha/p85-alpha (P27986 whole entry, canonical isoform): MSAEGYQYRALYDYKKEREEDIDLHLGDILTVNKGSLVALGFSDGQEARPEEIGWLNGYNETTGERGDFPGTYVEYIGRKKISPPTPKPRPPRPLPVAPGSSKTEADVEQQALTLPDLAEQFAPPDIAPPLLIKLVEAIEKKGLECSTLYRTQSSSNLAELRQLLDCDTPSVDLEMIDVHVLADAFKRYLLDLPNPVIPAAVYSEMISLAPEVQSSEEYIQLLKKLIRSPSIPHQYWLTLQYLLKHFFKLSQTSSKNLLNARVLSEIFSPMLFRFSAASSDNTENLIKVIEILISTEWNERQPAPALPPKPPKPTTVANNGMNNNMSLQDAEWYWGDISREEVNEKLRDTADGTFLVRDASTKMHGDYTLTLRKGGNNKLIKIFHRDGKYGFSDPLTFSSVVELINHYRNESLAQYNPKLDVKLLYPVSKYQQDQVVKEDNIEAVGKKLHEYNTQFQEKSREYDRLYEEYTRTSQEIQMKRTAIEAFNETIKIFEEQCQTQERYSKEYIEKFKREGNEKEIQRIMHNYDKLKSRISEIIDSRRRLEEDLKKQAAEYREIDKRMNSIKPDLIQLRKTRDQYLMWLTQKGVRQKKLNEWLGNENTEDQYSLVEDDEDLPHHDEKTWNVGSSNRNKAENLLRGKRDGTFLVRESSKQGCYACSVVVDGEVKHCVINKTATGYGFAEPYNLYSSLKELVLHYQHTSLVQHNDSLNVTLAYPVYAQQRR
Chain of PI3-kinase p110-alpha/p85-alpha (P42336 whole entry, canonical isoform): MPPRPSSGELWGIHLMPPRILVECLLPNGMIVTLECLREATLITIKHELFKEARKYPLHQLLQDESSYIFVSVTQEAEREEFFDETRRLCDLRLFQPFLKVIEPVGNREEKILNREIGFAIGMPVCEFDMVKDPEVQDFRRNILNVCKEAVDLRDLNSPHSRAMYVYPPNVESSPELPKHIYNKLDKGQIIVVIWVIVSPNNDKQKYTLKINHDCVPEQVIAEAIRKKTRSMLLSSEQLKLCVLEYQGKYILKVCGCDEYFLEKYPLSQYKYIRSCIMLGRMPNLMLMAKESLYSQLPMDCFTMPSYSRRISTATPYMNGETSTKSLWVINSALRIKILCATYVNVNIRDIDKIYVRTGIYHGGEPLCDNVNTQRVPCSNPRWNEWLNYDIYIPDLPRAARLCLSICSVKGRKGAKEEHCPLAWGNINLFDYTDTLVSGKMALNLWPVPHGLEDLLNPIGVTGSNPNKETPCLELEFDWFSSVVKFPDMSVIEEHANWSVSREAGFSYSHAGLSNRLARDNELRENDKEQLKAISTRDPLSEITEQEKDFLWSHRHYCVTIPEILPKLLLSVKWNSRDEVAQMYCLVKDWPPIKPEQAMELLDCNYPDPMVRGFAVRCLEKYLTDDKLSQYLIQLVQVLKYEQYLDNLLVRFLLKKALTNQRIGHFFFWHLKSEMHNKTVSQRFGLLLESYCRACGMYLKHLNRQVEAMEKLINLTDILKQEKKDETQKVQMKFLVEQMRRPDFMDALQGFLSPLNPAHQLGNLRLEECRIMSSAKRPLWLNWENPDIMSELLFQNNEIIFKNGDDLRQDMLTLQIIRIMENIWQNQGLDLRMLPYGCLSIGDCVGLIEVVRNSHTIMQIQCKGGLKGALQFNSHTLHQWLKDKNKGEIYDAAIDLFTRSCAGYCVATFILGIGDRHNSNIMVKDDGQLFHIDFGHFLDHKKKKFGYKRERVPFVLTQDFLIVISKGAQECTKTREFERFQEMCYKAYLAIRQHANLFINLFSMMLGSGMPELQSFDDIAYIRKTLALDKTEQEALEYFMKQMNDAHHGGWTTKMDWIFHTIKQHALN
Chain of PI3-kinase p110-delta/p85-alpha (P27986 whole entry): as the sequence (P27986 whole entry, canonical isoform) above
Chain of PI3-kinase p110-delta/p85-alpha (O00329 whole entry): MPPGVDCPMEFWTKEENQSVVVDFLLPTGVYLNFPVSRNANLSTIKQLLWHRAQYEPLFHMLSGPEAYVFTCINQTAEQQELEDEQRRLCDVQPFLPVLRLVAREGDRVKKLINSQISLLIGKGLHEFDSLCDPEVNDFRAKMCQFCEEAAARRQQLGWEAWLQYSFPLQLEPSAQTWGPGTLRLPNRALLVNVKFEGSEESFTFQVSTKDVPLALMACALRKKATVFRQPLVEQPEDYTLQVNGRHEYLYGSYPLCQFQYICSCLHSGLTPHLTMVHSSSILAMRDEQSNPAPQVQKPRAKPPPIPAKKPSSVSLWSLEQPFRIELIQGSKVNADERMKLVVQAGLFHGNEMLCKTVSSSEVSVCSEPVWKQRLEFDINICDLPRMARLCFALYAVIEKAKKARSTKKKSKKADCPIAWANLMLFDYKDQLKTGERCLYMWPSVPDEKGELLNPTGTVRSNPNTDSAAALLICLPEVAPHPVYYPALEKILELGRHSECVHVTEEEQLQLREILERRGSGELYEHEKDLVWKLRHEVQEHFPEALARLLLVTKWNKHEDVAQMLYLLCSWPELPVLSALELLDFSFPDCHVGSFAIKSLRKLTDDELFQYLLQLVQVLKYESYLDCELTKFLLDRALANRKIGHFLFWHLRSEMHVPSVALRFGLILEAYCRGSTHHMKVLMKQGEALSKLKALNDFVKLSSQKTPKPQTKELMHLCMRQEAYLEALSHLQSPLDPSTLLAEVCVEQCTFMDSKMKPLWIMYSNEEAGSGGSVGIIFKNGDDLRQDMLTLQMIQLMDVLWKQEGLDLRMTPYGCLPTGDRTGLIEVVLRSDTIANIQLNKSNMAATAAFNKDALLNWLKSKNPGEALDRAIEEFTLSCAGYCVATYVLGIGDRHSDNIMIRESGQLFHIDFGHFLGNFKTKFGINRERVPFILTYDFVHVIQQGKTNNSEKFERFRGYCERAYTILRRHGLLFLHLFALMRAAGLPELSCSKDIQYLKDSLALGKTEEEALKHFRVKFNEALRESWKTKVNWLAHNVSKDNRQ

SMILES: C[C@H](Nc1ncnc(N)c1C#N)c1nc2cccc(Cl)c2c(=O)n1-c1ccccc1
IC50 [1]: 0.34 nM
IC50 [2]: 2030 nM
IC50 [3]: 154 nM

SMILES: C[C@H](Nc1nc(N)nc(N)c1Cl)c1nc2cccc(Cl)c2c(=O)n1-c1ccon1
IC50 [3]: 499 nM

SMILES: CC[C@H](Nc1ncnc2[nH]cnc12)c1nc2cccc(F)c2c(=O)n1-c1ccc(O)cc1
IC50 [1]: 14 nM
IC50 [2]: 1600 nM
IC50 [3]: 4300 nM

IC50 [3]: 54 nM
Drug metabolism [4]: Metabolite_Notdetected
SMILES: C[C@H](Nc1nc(N)nc(N)c1C#N)c1nc2cccc(Cl)c2c(=O)n1-c1cc[nH]n1

SMILES: C[C@H](Nc1nc(N)nc(N)c1Cl)c1nc2cccc(Cl)c2c(=O)n1-c1cc[nH]n1
Vd [5]: 1.29 L/kg
Papp A→B [6]: 1.1 ×10⁻⁶ cm/s
Papp B→A [7]: 19.6 ×10⁻⁶ cm/s
clearance [8]: 23.8 mL/min/kg
bioavailability [9]: 26%

Vd [5]: 0.22 L/kg
Papp A→B [6]: 1.5 ×10⁻⁶ cm/s
Papp B→A [7]: 17.3 ×10⁻⁶ cm/s
clearance [8]: 1.17 mL/min/kg
bioavailability [9]: 12%
SMILES: N#Cc1c(N)nc(N)nc1N[C@H](c1nc2c(Cl)cc(F)cc2c(=O)n1-c1cc[nH]n1)C1CC1

SMILES: C[C@H](Nc1nc(N)nc(N)c1Cl)c1nc2c(Cl)cc(F)cc2c(=O)n1-c1cc[nH]n1
Vd [10]: 1.5 L/kg
Vd [5]: 0.52 L/kg
fraction unbound [11]: 0.0305
GI50 (LNCaP [12]): 38 nM
IC50 [13]: > 25000 nM
MRT [14]: 4.54 h
GI50 (MDA-MB-415): 12 nM
inhibition in vivo at […] (Mus musculus [15]): 64%
Vd [16]: 1.88 L/kg
clearance [17]: 4.17 mL/min/kg
half-life [18]: 3.61 h
inhibition in vivo at […] (LNCaP [19]): 65%
Papp A→B [6]: 5.7 ×10⁻⁶ cm/s
bioavailability [20]: 90.4%
GI50 (PC-3): 120 nM
inhibition in vivo at 3 mg/kg (LNCaP [21]): 42%
bioavailability [22]: 68.6%
inhibition in vivo at 15 mg/kg (Mus musculus [23]): 64%
MRT [24]: 6.28 h
Papp B→A [7]: 21.7 ×10⁻⁶ cm/s
IC50 [25]: > 25000 nM
Vd [26]: 1.14 L/kg
MRT [27]: 1.97 h
GI50 (ZR-75-1): 2 nM
EC50 [28]: 5.6 nM
clearance [8]: 4.33 mL/min/kg
clearance [29]: 6.83 mL/min/kg
inhibition in vivo at 15 mg/kg (LNCaP [30]): 73%
MRT [31]: 4.7 h
fraction unbound [32]: 0.0333
GI50 (A498): 80 nM
fraction unbound [33]: 0.0085
bioavailability [9]: 66 to 66.4%
minimal effective dose (LNCaP [34]): 7.5 mg/kg
clearance [35]: 4 mL/min/kg
half-life [36]: 3.91 h
half-life [37]: 4.96 h
half-life [38]: 2.69 h
fraction unbound [39]: 0.0196
clearance [40]: 4.33 mL/min/kg

IC50 [3]: 199 nM
Drug metabolism [4]: Metabolite_Notdetected
SMILES: N#Cc1c(N)nc(N)nc1N[C@H](c1nc2cccc(Cl)c2c(=O)n1-c1cc[nH]n1)C1CC1

IC50 [3]: 187 nM
SMILES: C[C@H](Nc1ncnc(N)c1C#N)c1nc2cccc(Cl)c2c(=O)n1-c1ccc(O)cc1

Vd [5]: 0.83 L/kg
Papp A→B [6]: 2.2 ×10⁻⁶ cm/s
Papp B→A [7]: 11.8 ×10⁻⁶ cm/s
clearance [8]: 9.67 mL/min/kg
IC50 [3]: 4150 nM
bioavailability [9]: 42%
Drug metabolism [4]: Metabolite_Detected
SMILES: Nc1nc(N)c(Cl)c(N[C@H](c2nc3cccc(Cl)c3c(=O)n2-c2cc[nH]n2)C2CC2)n1

SMILES: N#Cc1c(N[C@H](c2nc3c(Cl)cc(F)cc3c(=O)n2-c2cc[nH]n2)C2CC2)nc(N)nc1C(F)F
IC50 [2]: 756 nM

From ChEMBL document CHEMBL4004819, “Discovery of a Phosphoinositide 3-Kinase (PI3K) β/δ Inhibitor for the Treatment of Phosphatase and Tensin Homolog (PTEN) Deficient Tumors: Building PI3Kβ Potency in a PI3Kδ-Selective Template by Targeting Nonconserved Asp856” (J Med Chem, 2017)
